Measurements reported in ChEMBL document CHEMBL3046095, “Synthesis and antiviral activities of amide derivatives containing the alpha-aminophosphonate moiety” (J Agric Food Chem, 2008).
≈ marks a conversion by molar mass, not a printed value.

Experiments:
[1] = system: Tobacco mosaic virus; assay: Antiviral activity against Tobacco mosaic virus (TMV) inoculated on 500 ug/mL compound smeared Nicotiana tabacum leaves assessed as protective effect against viral infection measured 3 to 4 days post viral infection; type: functional
Summary of the method: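 Half-leaf assay on same-age growing Nicotiana tabacum leaves: compound solution smeared on left half, solvent on right half as control. After 12 h, leaves scattered with silicon carbide were brush-inoculated with TMV at 6 × 10^-3 mg/mL. Local lesions were counted 3–4 d post-inoculation, three repetitions. Inhibition % = (control mean lesions − treated mean lesions)/control mean lesions × 100.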

[2] = system: Tobacco mosaic virus; assay: Antiviral activity against Tobacco mosaic virus (TMV) pre-treated with 500 ug/mL compound for 30 min followed by inoculation on left side of Nicotiana tabacum leaves assessed as virus inactivation effect measured 3 to 4 days post viral infection; type: functional
Summary of the method: (§1)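 Inactivation assay on N. tabacum leaves, with a solvent–virus mixture inoculated as control. Local lesion numbers were recorded 3–4 d after inoculation, three repetitions per compound. Inhibition % was derived from mean lesion counts relative to control.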

[3] = system: Tobacco mosaic virus; assay: Antiviral activity against Tobacco mosaic virus (TMV) inoculated on whole Nicotiana tabacum leaves followed by smearing with 500 ug/mL compound solution on left side of leaves assessed as viral infection curative effect measured 3 to 4 days post viral infection; type: functional
Summary of the method: (§2)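 Whole same-age growing N. tabacum leaves were dip-inoculated with TMV at 6 × 10^-3 mg/mL, then washed with water and dried. Compound solution was smeared on left half, solvent on right half as control. Local lesions were counted 3–4 d after inoculation, three repetitions per compound. Inhibition % = (control mean lesions − treated mean lesions)/control mean lesions × 100.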

[4] = system: Tobacco mosaic virus; assay: Antiviral activity against Tobacco mosaic virus (TMV) pre-treated with 125 ug/mL compound for 30 min followed by inoculation on left side of Nicotiana tabacum leaves assessed as virus inactivation effect measured 3 to 4 days post viral infection; type: functional; summary of the method: as §1
[5] = system: Tobacco mosaic virus; assay: Antiviral activity against Tobacco mosaic virus (TMV) pre-treated with compound for 30 min followed by inoculation on left side of Nicotiana tabacum leaves assessed as virus inactivation effect measured 3 to 4 days post viral infection; type: functional, organism-based; summary of the method: as §1
[6] = system: Tobacco mosaic virus; assay: Antiviral activity against Tobacco mosaic virus (TMV) pre-treated with 62.5 ug/mL compound for 30 min followed by inoculation on left side of Nicotiana tabacum leaves assessed as virus inactivation effect measured 3 to 4 days post viral infection; type: functional; summary of the method: as §1
[7] = system: Tobacco mosaic virus; assay: Antiviral activity against Tobacco mosaic virus (TMV) inoculated on whole Nicotiana tabacum leaves followed by smearing with 250 ug/mL compound solution on left side of leaves assessed as viral infection curative effect measured 3 to 4 days post viral infection; type: functional; summary of the method: as §2
[8] = system: Tobacco mosaic virus; assay: Antiviral activity against Tobacco mosaic virus (TMV) pre-treated with 250 ug/mL compound for 30 min followed by inoculation on left side of Nicotiana tabacum leaves assessed as virus inactivation effect measured 3 to 4 days post viral infection; type: functional; summary of the method: as §1
[9] = system: Tobacco mosaic virus; assay: Antiviral activity against Tobacco mosaic virus (TMV) inoculated on whole Nicotiana tabacum leaves followed by smearing with compound solution on left side of leaves assessed as viral infection curative effect measured 3 to 4 days post viral infection; type: functional, organism-based; summary of the method: as §2
[10] = system: Tobacco mosaic virus; assay: Antiviral activity against Tobacco mosaic virus (TMV) inoculated on whole Nicotiana tabacum leaves followed by smearing with 125 ug/mL compound solution on left side of leaves assessed as viral infection curative effect measured 3 to 4 days post viral infection; type: functional; summary of the method: as §2

`CCOP(=O)(OCC)C(NC(=O)c1cccc(F)c1)c1ccccc1F` (configuration not stated) was tested, and the Activity [1] was 41%, the Activity [2] was 70.7% and the Activity [3] was 6.2%.

`CCOP(=O)(OCC)C(NC(=O)c1cc(OC)c(OC)c(OC)c1)c1ccccc1` (configuration not stated) [DIETHYL PHENYL(3,4,5-TRIMETHOXYBENZAMIDO)METHYLPHOSPHONATE] showed an Activity [1] of 42%, an Activity [2] of 45.6% and an Activity [3] of 35.6%.

Compound `CCOP(=O)(OCC)C(NC(=O)c1ccccc1C(F)(F)F)c1ccccc1` (configuration not stated) [DIETHYL PHENYL(2-(TRIFLUOROMETHYL)BENZAMIDO)METHYLPHOSPHONATE] has an Activity [1] of 41.1%, an Activity [2] of 45.3% and an Activity [3] of 2.4%.

Work on `CCCOP(=O)(OCCC)C(NC(=O)c1cccc(F)c1)c1ccccc1` (configuration not stated) [DIPROPYL(3-FLUOROBENZAMIDO)(PHENYL)METHYLPHOSPHONATE] yielded an Activity [4] of 46%, an EC50 [5] of 150 µg/mL (≈ 381 µM) and an Activity [6] of 40.1%. The Activity [1] was 50.9%, the Activity [7] was 21% and the Activity [8] was 65%. The EC50 [9] was 546 µg/mL (≈ 1390 µM), the Activity [2] was 86.6% and the Activity [3] was 43%. It also gave an Activity [10] of 12.9%.

Compound `CCOP(=O)(OCC)C(NC(=O)c1ccccc1)c1ccccc1F` (configuration not stated) [DIETHYL BENZAMIDO(2-FLUOROPHENYL)METHYLPHOSPHONATE] has an Activity [1] of 43.1%, an Activity [2] of 70% and an Activity [3] of 32.2%.

In the case of `CCOP(=O)(OCC)C(NC(=O)c1cccc(F)c1)c1ccccc1` (configuration not stated) [DIETHYL(3-FLUOROBENZAMIDO)(PHENYL)METHYLPHOSPHONATE], the Activity [1] is reported as 56%, the Activity [2] is reported as 82.1% and the Activity [3] is reported as 24.6%.

In the case of `CNCC(=O)N[C@@H](CO)C(=O)N[C@H]1[C@H](O)[C@@H](O)[C@H](n2ccc(N)nc2=O)O[C@@H]1C(N)=O` [NINGNANMYCIN], the Activity [4] is reported as 78.4%, the EC50 [5] is reported as 55.6 µg/mL (≈ 125 µM) and the Activity [6] is reported as 69%. For the same compound, the Activity [1] was 60.2%, the Activity [7] was 51% and the Activity [8] was 100%. It also gave an EC50 [9] of 246 µg/mL (≈ 555 µM), an Activity [2] of 100% and an Activity [3] of 55.4%. For the same compound, the Activity [10] was 40.9%.

With `CCOP(=O)(OCC)C(NC(=O)c1ccccc1F)c1ccccc1F` (configuration not stated) the Activity [1] was 50%, the Activity [2] was 80% and the Activity [3] was 20.8%.

`CCCOP(=O)(OCCC)C(NC(=O)c1ccccc1C(F)(F)F)c1ccccc1` (configuration not stated) [DIPROPYL PHENYL(2-(TRIFLUOROMETHYL)BENZAMIDO)METHYLPHOSPHONATE] showed an Activity [4] of 39.2%, an EC50 [5] of 199 µg/mL (≈ 449 µM) and an Activity [6] of 31.2%. It also gave an Activity [1] of 44%, an Activity [7] of 38% and an Activity [8] of 60%. The EC50 [9] was 422 µg/mL (≈ 952 µM), the Activity [2] was 80% and the Activity [3] was 53.7%. The Activity [10] was 31.6%.

Work on `CCOP(=O)(OCC)C(NC(=O)c1ccccc1C(F)(F)F)c1ccccc1F` (configuration not stated) yielded an Activity [1] of 39.2%, an Activity [2] of 62.2% and an Activity [3] of 2.1%.

In the case of `CCCOP(=O)(OCCC)C(NC(=O)c1ccccc1)c1ccccc1` (configuration not stated) [DIPROPYL BENZAMIDO(PHENYL)METHYLPHOSPHONATE], the Activity [4] is reported as 23%, the EC50 [5] is reported as 279 µg/mL (≈ 743 µM) and the Activity [6] is reported as 10%. For the same compound, the Activity [1] was 49.9%, the Activity [7] was 23.9% and the Activity [8] was 51%. It also gave an EC50 [9] of 560 µg/mL (≈ 1490 µM), an Activity [2] of 78.9% and an Activity [3] of 42%. For the same compound, the Activity [10] was 14%.

With `CCOP(=O)(OCC)C(NC(=O)c1cc(OC)c(OC)c(OC)c1)c1ccccc1F` (configuration not stated) the Activity [1] was 41.2%, the Activity [2] was 33.7% and the Activity [3] was 17.1%.

With `CCOP(=O)(OCC)C(NC(=O)c1ccccc1)c1ccccc1` (configuration not stated) [DIETHYL BENZAMIDO(PHENYL)METHYLPHOSPHONATE] the Activity [1] was 39.1%, the Activity [2] was 42.4% and the Activity [3] was 8.7%.

In the case of `CCOP(=O)(OCC)C(NC(=O)/C=C/c1ccccc1)c1ccccc1` (configuration not stated) [(E)-DIETHYL CINNAMAMIDO(PHENYL)METHYLPHOSPHONATE], the Activity [4] is reported as 61.2%, the EC50 [5] is reported as 65.2 µg/mL (≈ 175 µM) and the Activity [6] is reported as 49.1%. It also gave an Activity [1] of 58.7%, an Activity [7] of 39.9% and an Activity [8] of 79.9%. It also gave an EC50 [9] of 439 µg/mL (≈ 1180 µM), an Activity [2] of 88.2% and an Activity [3] of 50%. The Activity [10] was 32.3%.

`CCOP(=O)(OCC)C(NC(=O)c1ccc(F)cc1)c1ccccc1` (configuration not stated) [DIETHYL(4-FLUOROBENZAMIDO)(PHENYL)METHYLPHOSPHONATE] showed an Activity [4] of 76.1%, an EC50 [5] of 54.8 µg/mL (≈ 150 µM) and an Activity [6] of 70%. For the same compound, the Activity [1] was 65.7%, the Activity [8] was 100% and the Activity [2] was 99.1%. It also gave an Activity [3] of 19.2%.

`CCOP(=O)(OCC)C(NC(=O)c1ccccc1Cl)c1ccccc1` (configuration not stated) [DIETHYL(2-CHLOROBENZAMIDO)(PHENYL)METHYLPHOSPHONATE] was tested, and the Activity [4] was 60.9%, the EC50 [5] was 60 µg/mL (≈ 157 µM) and the Activity [6] was 59%. The Activity [1] was 58%, the Activity [8] was 82.2% and the Activity [2] was 90.6%. The Activity [3] was 19%.

`CCOP(=O)(OCC)C(NC(=O)c1ccccc1Cl)c1ccccc1F` (configuration not stated) showed an Activity [1] of 40.9%, an Activity [2] of 39% and an Activity [3] of 19.7%.

`CCOP(=O)(OCC)C(NC(=O)/C=C/c1ccccc1)c1ccccc1F` (configuration not stated) gave an Activity [1] of 39%, an Activity [2] of 51.5% and an Activity [3] of 22.4%.

`CCCOP(=O)(OCCC)C(NC(=O)c1cc(OC)c(OC)c(OC)c1)c1ccccc1` (configuration not stated) [DIPROPYL PHENYL(3,4,5-TRIMETHOXYBENZAMIDO)METHYLPHOSPHONATE] gave an Activity [4] of 30.3%, an EC50 [5] of 210 µg/mL (≈ 451 µM) and an Activity [6] of 28.8%. The Activity [1] was 58.8%, the Activity [7] was 50.6% and the Activity [8] was 61%. It also gave an EC50 [9] of 250 µg/mL (≈ 537 µM), an Activity [2] of 83.4% and an Activity [3] of 55%. The Activity [10] was 40.9%.

Work on `CCOP(=O)(OCC)C(NC(=O)c1ccccc1F)c1ccccc1` (configuration not stated) [DIETHYL(2-FLUOROBENZAMIDO)(PHENYL)METHYLPHOSPHONATE] yielded an Activity [4] of 47.2%, an EC50 [5] of 119 µg/mL (≈ 326 µM) and an Activity [6] of 36.7%. The Activity [1] was 42%, the Activity [7] was 49% and the Activity [8] was 70.9%. The EC50 [9] was 256 µg/mL (≈ 700 µM), the Activity [2] was 78% and the Activity [3] was 53.6%. The Activity [10] was 34%.
